Data taken from ChEMBL document CHEMBL1141617, “Synthesis and evaluation of antitumoral activity of ester and amide derivatives of 2-arylamino-6-trifluoromethyl-3-pyridinecarboxylic acids” (2008).

What was measured:
Assay type in all cases: functional
RXF 393 = assay: Growth inhibition of human RXF393 cells; settings: for TGI: read-out: Log TGI (converted)
Summary of the method: (§1)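 NCI 60 human tumour cell line panel grown in RPMI1640 with 5% fetal calf serum and 2 mM L-glutamine. Cells seeded at a density set by each line's growth characteristics and preincubated 24 h. Compounds added in DMSO at 10^-4 to 10^-8 M (five 10-fold dilutions) and left 48 h continuously. Growth read by sulforhodamine B protein stain. GI50 is the molar concentration giving 50% net growth inhibition.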

A498 = assay: Growth inhibition of human A498 cells; summary of the method: as §1
NCI-H522 = assay: Growth inhibition of human NCI-H522 cells; settings: for TGI: read-out: Log TGI (converted); summary of the method: as §1
OVCAR-5 = assay: Growth inhibition of human OVCAR5 cells; summary of the method: as §1
CAKI-1 = assay: Growth inhibition of human CAKI1 cells; summary of the method: as §1
UO-31 = assay: Growth inhibition of human UO31 cells; summary of the method: as §1
SK-MEL-5 = assay: Growth inhibition of human SK-MEL5 cells; settings: for TGI: read-out: Log TGI (converted); summary of the method: as §1
HOP-92 = assay: Growth inhibition of human HOP92 cells; settings: for TGI: read-out: Log TGI (converted); summary of the method: as §1
CCRF-CEM = assay: Growth inhibition of human CCRF-CEM cells; summary of the method: as §1
MOLT-4 = assay: Growth inhibition of human MOLT4 cells; settings: for TGI: read-out: Log TGI (converted); summary of the method: as §1
COLO 205 = assay: Growth inhibition of human COLO205 cells; summary of the method: as §1
SK-OV-3 = assay: Growth inhibition of human SKOV3 cells; summary of the method: as §1
MDA-MB-231 = assay: Growth inhibition of human MDA-MB-231 cells; settings: for TGI: read-out: Log TGI (converted); summary of the method: as §1
RPMI-8226 = assay: Growth inhibition of human RPMI8226 cells; summary of the method: as §1
NCI-H460 = assay: Growth inhibition of human NCI-H460 cells; summary of the method: as §1
HCC 2998 = assay: Growth inhibition of human HCC2998 cells; summary of the method: as §1
HCT-116 = assay: Growth inhibition of human HCT116 cells; summary of the method: as §1
SK-MEL-2 = assay: Growth inhibition of human SKMEL2 cells; summary of the method: as §1
UACC-257 = assay: Growth inhibition of human UACC257 cells; summary of the method: as §1
IGROV-1 = assay: Growth inhibition of human IGROV1 cells; summary of the method: as §1
PC-3 = assay: Growth inhibition of human PC3 cells; summary of the method: as §1
MCF7 = assay: Growth inhibition of human MCF7 cells; summary of the method: as §1
[1] = Growth inhibition of human ADR-RES cells; summary of the method: as §1
T47D = assay: Growth inhibition of human T47D cells; summary of the method: as §1
Hs-578T = assay: Growth inhibition of human HS578T cells; settings: for TGI: read-out: Log TGI (converted); summary of the method: as §1
K562 = assay: Growth inhibition of human K562 cells; summary of the method: as §1
OVCAR-3 = assay: Growth inhibition of human OVCAR-3 cells; summary of the method: as §1
HL-60 = assay: Growth inhibition of human HL60 cells; summary of the method: as §1
SR = assay: Growth inhibition of human SR cells; summary of the method: as §1
SF-295 = assay: Growth inhibition of human SF295 cells; summary of the method: as §1
NCI-H226 = assay: Growth inhibition of human NCI-H226 cells; summary of the method: as §1
[2] = Growth inhibition of human NCI-322M cells; summary of the method: as §1
LOX IMVI = assay: Growth inhibition of human LOXIMVI cells; summary of the method: as §1

COc1cccc(NC(=O)c2ccc(C(F)(F)F)nc2Nc2ccc(Cl)cc2C)c1
GI50 (RXF 393): 1170 nM
GI50 (A498): 1660 nM
GI50 (NCI-H522): 1290 nM
TGI (NCI-H522): 7240 nM
GI50 (OVCAR-5): 2510 nM
GI50 (CAKI-1): 2750 nM
GI50 (UO-31): 1450 nM
TGI (UO-31; read-out: Log TGI (converted)): 8320 nM

Cc1ccc(Cl)cc1Nc1nc(C(F)(F)F)ccc1C(=O)Nc1cccc(C(F)(F)F)c1
GI50 (SK-MEL-5): 2190 nM
TGI (SK-MEL-5): 4470 nM
GI50 (HOP-92): 2190 nM
TGI (HOP-92): 8710 nM
GI50 (CCRF-CEM): 2820 nM
GI50 (MOLT-4): 2750 nM
TGI (MOLT-4): 10000 nM
GI50 (RXF 393): 2690 nM
TGI (RXF 393): 7940 nM
GI50 (COLO 205): 1740 nM
TGI (COLO 205; read-out: Log TGI (converted)): 3390 nM
GI50 (SK-OV-3): 1740 nM
TGI (SK-OV-3; read-out: Log TGI (converted)): 5500 nM
GI50 (A498): 2950 nM
TGI (A498; read-out: Log TGI (converted)): 8510 nM
GI50 (MDA-MB-231): 2290 nM
TGI (MDA-MB-231): 9550 nM
GI50 (RPMI-8226): 2340 nM
GI50 (NCI-H460): 2820 nM
TGI (NCI-H460; read-out: Log TGI (converted)): 10000 nM
GI50 (NCI-H522): 1780 nM
TGI (NCI-H522): 6310 nM
GI50 (HCC 2998): 1780 nM
TGI (HCC 2998; read-out: Log TGI (converted)): 4470 nM
GI50 (HCT-116): 2400 nM
GI50 (SK-MEL-2): 2450 nM
TGI (SK-MEL-2; read-out: Log TGI (converted)): 6610 nM
GI50 (UACC-257): 2950 nM
TGI (UACC-257; read-out: Log TGI (converted)): 8320 nM
GI50 (IGROV-1): 1700 nM
GI50 (PC-3): 2090 nM
GI50 (MCF7): 2510 nM
TGI (MCF7; read-out: Log TGI (converted)): 9550 nM
GI50 [1]: 2140 nM
TGI ([1]; read-out: Log TGI (converted)): 7590 nM
GI50 (T47D): 2240 nM
TGI (T47D; read-out: Log TGI (converted)): 8910 nM

COc1cccc(OC(=O)c2ccc(C(F)(F)F)nc2Nc2cc(Cl)ccc2C)c1
GI50 (Hs-578T): 1230 nM
TGI (Hs-578T): 4790 nM
GI50 (HOP-92): 1620 nM
TGI (HOP-92): 6920 nM
GI50 (CCRF-CEM): 2140 nM
TGI (CCRF-CEM; read-out: Log TGI (converted)): 5130 nM
GI50 (K562): 3090 nM
TGI (K562; read-out: Log TGI (converted)): 9330 nM
GI50 (MOLT-4): 3090 nM
TGI (MOLT-4): 7940 nM
GI50 (RXF 393): 245 nM
TGI (RXF 393): 977 nM

Cc1ccc(Cl)cc1Nc1nc(C(F)(F)F)ccc1C(=O)Oc1ccc(Cl)cc1
GI50 (HOP-92): 1910 nM
GI50 (OVCAR-3): 2570 nM
TGI (OVCAR-3; read-out: Log TGI (converted)): 8910 nM

COc1ccc(NC(=O)c2ccc(C(F)(F)F)nc2Nc2ccc(Cl)cc2C)cc1Cl
GI50 (K562): 2400 nM
GI50 (MOLT-4): 1550 nM
TGI (MOLT-4): 4900 nM
GI50 (HL-60): 2400 nM
TGI (HL-60; read-out: Log TGI (converted)): 5370 nM
GI50 (SR): 1700 nM
TGI (SR; read-out: Log TGI (converted)): 6460 nM
GI50 (MDA-MB-231): 1660 nM
TGI (MDA-MB-231): 6760 nM
GI50 (RPMI-8226): 2090 nM
TGI (RPMI-8226; read-out: Log TGI (converted)): 4900 nM
GI50 (MCF7): 2400 nM
GI50 (SF-295): 2340 nM

Cc1ccc(Cl)cc1Nc1nc(C(F)(F)F)ccc1C(N)=O
GI50 (NCI-H226): 1450 nM
TGI (NCI-H226; read-out: Log TGI (converted)): 9770 nM
GI50 [2]: 2040 nM
GI50 (LOX IMVI): 2240 nM
GI50 (SK-MEL-5): 1910 nM
TGI (SK-MEL-5): 6610 nM
GI50 (Hs-578T): 813 nM
TGI (Hs-578T): 3980 nM
